Data set [1] has as its target Neuronal acetylcholine receptor subunit alpha-7 (Rattus norvegicus, UniProt Q05941). As to the kind of experiment: Displacement of [125I]-alpha-bungarotoxin from alpha7 nAChR in Wistar rat brain membrane incubated for 3 hrs by gamma counting analysis. It is filed as cell membranes. The method, boiled down: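 Frontal cortex membranes from male Wistar rats (2 rats per experiment), homogenised in pH 7.4 HEPES buffer and spun at 45,000×g. 25 μg protein incubated with 2 nM [125I]α-bungarotoxin and 10^-10 to 10^-6 M competitor in pH 7.4 Tris-HCl with Ca/Mg for 3 h at 22 °C. Nonspecific binding defined with 1 μM α-bungarotoxin. Filtered on PEI-soaked GF/C, gamma counted. IC50 read graphically, converted to Ki.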
On the technique in general: Displacement assays read how much labelled ligand stays bound in the presence of the test substance.

Data set [2] concerns the target Neuronal acetylcholine receptor subunit alpha-7 (Homo sapiens) (UniProt P36544). As to the kind of experiment: Agonist activity at alpha7 nAChR in human SH-SY5Y cells assessed as release of intracellular calcium at 3 nM preincubated for 20 mins with alpha7 nAChR antagonist alpha-bungarotoxin and for 1 min with alpha7 nAChR PAM PNU120596 prior to compound addition by Fluo-3 AM staining-based fluorescence spectral scanning multimode reader analysis. It is filed as cell-based. The procedure, abridged:
(§1)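 Differentiated SH-SY5Y cells loaded with fluo-3 AM as above, then preincubated 20 min at r.t. in Tyrode's solution with 100 nM α-bungarotoxin. PNU-120596 added 1 min before test agent or 3 mM choline. Fluorescence read at Ex 506/Em 526 nm, response expressed as % of (Fmax−Fmin) from 0.3% Triton X-100 then 100 mM MnCl2. 5 experiments in duplicate, mean ± SEM.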
(In general: A change in cytosolic calcium serves as a functional read-out for many receptors and channels.)

Data set [3] addresses Neuronal acetylcholine receptor; alpha4/beta2 (Homo sapiens, UniProt P17787+P43681). As to the kind of experiment: Displacement of [3H]cytisine from human recombinant alpha4beta2 nAChR incubated for 120 mins by radiometric scintillation analysis. It counts as protein-complex assay.
Data set [4] concerns the target T1, 5-hydroxytryptamine receptor 3A (Homo sapiens, UniProt P46098).
T1 sequence (P46098 whole entry): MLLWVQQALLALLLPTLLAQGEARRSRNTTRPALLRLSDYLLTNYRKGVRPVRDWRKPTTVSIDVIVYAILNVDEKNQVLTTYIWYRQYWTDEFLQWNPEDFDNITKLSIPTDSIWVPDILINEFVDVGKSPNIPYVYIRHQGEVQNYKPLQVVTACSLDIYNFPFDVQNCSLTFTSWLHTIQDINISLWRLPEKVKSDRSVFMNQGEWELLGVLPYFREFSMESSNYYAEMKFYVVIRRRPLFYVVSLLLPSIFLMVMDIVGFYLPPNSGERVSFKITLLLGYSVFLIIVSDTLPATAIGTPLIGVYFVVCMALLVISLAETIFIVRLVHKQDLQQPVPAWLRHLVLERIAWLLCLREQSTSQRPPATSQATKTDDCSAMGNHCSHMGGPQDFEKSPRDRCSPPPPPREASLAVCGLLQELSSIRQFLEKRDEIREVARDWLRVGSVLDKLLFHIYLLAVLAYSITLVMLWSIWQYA
As to the kind of experiment: Displacement of [3H]BRL 43694 from human 5HT3R by radioligand displacement assay.

Data set [5] has as its system SH-SY5Y. As to the kind of experiment: Cytotoxicity against human SH-SY5Y cells assessed as cell viability at 0.003 to 3 uM incubated for 48 hrs by MTS assay. It is filed as cell-based. The method, boiled down:
(§2)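 Retinoic acid-differentiated SH-SY5Y cells exposed for 48 h to 10, 100 and 1000 × Ki of each agent. MTS added for 3 h, absorbance read at 490 nm. Viability given as % of vehicle-treated cells. 4 independent experiments in triplicate, mean ± SEM.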
(In general: Tetrazolium assays rely on reduction of a dye to a coloured formazan, in cell work by metabolically active cells.)

Data set [6] deals with Neuronal acetylcholine receptor subunit alpha-7 (Homo sapiens) (UniProt P36544). Put plainly: Agonist activity at alpha7 nAChR in human SH-SY5Y cells assessed as increase in intracellular calcium release at 3 nM preincubated for 1 min with alpha7 nAchR PAM PNU120596 prior to compound addition by Fluo-3 AM staining-based fluorescence spectral scanning multimode reader analysis relative to choline. It is filed as cell-based. The method, boiled down:
(§3)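 SH-SY5Y (ATCC) grown in MEM/F12 1:1 with 10% heat-inactivated FBS, differentiated with 10 μM retinoic acid for 7 days. Cells loaded with 10 μM fluo-3 AM plus 0.02% Pluronic F127 for 1 h at r.t. in the dark, then preincubated 20 min at r.t. in Tyrode's solution with vehicle. PNU-120596 added in the last minute. Fluorescence read at Ex 506/Em 526 nm, normalised to Triton (Fmax) and MnCl2 (Fmin). 5 experiments in duplicate, mean ± SEM.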

The target is the same in data set [7]. As to the kind of experiment: Agonist activity at alpha7 nAChR in human SH-SY5Y cells assessed as release of intracellular calcium at 130 nM preincubated for 20 mins with alpha7 nAChR antagonist alpha-bungarotoxin and for 1 min with alpha7 nAChR PAM PNU120596 prior to compound addition by Fluo-3 AM staining-based fluorescence spectral scanning multimode reader analysis. It is filed as cell-based. The method, boiled down: as §1

A short description of data set [8]: Cytotoxicity against human SH-SY5Y cells assessed as reduction in cell viability at 13 uM incubated for 48 hrs by MTS assay relative to control. It counts as cell-based. As to conditions: read-out: INH. The procedure, abridged: as §2
The subject of data set [9] is SH-SY5Y. As to the kind of experiment: Cytotoxicity against human SH-SY5Y cells assessed as cell viability at 0.13 to 1.3 uM incubated for 48 hrs by MTS assay. It counts as cell-based. The method, boiled down:
as §2

Data set [10] addresses Neuronal acetylcholine receptor subunit alpha-7 (Homo sapiens) (UniProt P36544). As to the kind of experiment: Agonist activity at alpha7 nAChR in human SH-SY5Y cells assessed as increase in intracellular calcium release at 130 nM preincubated for 1 min with alpha7 nAchR PAM PNU120596 prior to compound addition by Fluo-3 AM staining-based fluorescence spectral scanning multimode reader analysis. It counts as cell-based. The procedure, abridged: as §3

Data set [11] has the same target. As to the kind of experiment: Agonist activity at alpha7 nAChR in human SH-SY5Y cells assessed as increase in intracellular calcium release at 50 nM preincubated for 1 min with alpha7 nAchR PAM PNU120596 prior to compound addition by Fluo-3 AM staining-based fluorescence spectral scanning multimode reader analysis. It counts as cell-based. The procedure, abridged:
as §3

For data set [12], the system named is SH-SY5Y. Put plainly: Cytotoxicity against human SH-SY5Y cells assessed as cell viability at 50 nM to 5 uM incubated for 48 hrs by MTS assay. It is filed as cell-based. The following applies: 0.05 µM. The procedure, abridged:
as §2

The target in data set [13] is Neuronal acetylcholine receptor subunit alpha-7 (Homo sapiens) (UniProt P36544). Put plainly: Agonist activity at alpha7 nAChR in human SH-SY5Y cells assessed as release of intracellular calcium at 50 nM preincubated for 20 mins with alpha7 nAChR antagonist alpha-bungarotoxin and for 1 min with alpha7 nAChR PAM PNU120596 prior to compound addition by Fluo-3 AM staining-based fluorescence spectral scanning multimode reader analysis. It is filed as cell-based. The procedure, abridged:
as §1

For data set [14] the target is unchanged. Put plainly: Agonist activity at alpha7 nAChR in human SH-SY5Y cells assessed as intracellular calcium release at 7 nM preincubated for 1 min with alpha7 nAchR PAM PNU120596 prior to compound addition by Fluo-3 AM staining-based fluorescence spectral scanning multimode reader analysis. It is filed as cell-based. The procedure, abridged: as §3

The structures appear in SMILES notation. Activity calls are given as the source filed them. No cut-off for these calls is given here. Bounds are passed on as bounds.

Chain of Neuronal acetylcholine receptor; alpha4/beta2 (P17787 whole entry): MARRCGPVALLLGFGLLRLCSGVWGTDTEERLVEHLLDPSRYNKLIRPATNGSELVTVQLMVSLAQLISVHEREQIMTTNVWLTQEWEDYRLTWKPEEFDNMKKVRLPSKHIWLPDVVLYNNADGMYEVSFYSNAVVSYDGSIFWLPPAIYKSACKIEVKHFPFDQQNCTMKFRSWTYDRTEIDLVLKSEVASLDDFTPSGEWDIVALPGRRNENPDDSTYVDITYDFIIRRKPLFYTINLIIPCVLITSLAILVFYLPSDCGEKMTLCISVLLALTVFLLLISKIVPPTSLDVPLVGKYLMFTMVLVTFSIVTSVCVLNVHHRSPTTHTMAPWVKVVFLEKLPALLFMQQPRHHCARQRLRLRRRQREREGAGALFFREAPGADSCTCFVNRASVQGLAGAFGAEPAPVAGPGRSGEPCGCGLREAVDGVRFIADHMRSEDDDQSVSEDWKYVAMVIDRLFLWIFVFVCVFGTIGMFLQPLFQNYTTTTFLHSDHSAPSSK
Chain of Neuronal acetylcholine receptor; alpha4/beta2 (P43681 whole entry): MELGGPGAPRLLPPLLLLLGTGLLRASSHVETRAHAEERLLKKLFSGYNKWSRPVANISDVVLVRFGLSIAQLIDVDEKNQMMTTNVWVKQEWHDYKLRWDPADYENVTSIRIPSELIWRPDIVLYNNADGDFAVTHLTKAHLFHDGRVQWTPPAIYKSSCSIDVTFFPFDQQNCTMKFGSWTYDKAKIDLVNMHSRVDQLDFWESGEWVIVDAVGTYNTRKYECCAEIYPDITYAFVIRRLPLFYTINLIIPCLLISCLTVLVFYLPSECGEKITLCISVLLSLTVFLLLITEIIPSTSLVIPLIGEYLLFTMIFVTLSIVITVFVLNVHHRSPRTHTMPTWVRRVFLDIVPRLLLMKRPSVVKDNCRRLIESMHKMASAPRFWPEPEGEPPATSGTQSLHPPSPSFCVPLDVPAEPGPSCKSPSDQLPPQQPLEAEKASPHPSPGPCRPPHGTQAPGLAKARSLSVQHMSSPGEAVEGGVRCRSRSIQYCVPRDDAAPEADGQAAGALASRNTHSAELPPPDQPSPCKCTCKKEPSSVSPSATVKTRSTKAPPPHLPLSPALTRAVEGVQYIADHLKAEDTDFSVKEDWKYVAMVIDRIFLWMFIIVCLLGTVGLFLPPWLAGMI
Chain of Neuronal acetylcholine receptor subunit alpha-7 (Q05941 whole entry): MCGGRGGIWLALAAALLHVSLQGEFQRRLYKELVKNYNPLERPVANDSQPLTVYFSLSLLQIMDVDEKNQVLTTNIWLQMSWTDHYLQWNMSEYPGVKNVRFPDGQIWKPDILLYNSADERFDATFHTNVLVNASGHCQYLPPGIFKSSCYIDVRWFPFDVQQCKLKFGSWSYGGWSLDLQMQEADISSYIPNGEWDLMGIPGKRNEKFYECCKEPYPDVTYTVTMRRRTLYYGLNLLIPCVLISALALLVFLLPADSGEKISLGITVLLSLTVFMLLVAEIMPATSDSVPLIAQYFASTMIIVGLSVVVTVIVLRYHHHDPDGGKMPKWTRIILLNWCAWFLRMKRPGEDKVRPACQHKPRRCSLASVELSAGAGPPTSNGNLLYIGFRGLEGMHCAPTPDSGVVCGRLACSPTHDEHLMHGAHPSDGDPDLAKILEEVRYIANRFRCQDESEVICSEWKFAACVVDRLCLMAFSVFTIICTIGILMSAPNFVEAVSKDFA
Chain of Neuronal acetylcholine receptor subunit alpha-7 (Homo sapiens) (P36544 whole entry): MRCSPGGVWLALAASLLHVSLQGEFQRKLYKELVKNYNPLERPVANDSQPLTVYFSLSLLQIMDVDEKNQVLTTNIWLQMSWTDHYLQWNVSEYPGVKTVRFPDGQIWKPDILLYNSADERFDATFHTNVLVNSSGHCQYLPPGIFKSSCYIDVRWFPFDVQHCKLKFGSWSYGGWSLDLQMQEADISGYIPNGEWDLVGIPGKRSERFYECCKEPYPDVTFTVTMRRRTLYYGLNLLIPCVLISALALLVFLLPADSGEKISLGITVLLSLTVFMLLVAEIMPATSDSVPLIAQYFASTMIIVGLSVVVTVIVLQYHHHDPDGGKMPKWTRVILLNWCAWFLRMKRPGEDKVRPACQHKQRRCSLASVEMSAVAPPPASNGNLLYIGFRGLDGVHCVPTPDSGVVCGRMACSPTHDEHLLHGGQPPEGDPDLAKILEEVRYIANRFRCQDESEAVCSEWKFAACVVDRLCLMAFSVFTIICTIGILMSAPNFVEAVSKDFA

Usually Ki stands for a measure of affinity in units of concentration, obtained from inhibition or displacement. The compound `OCc1ccc(-c2ccc(-c3cn([C@H]4CN5CCC4CC5)nn3)cc2)s1` gave a Ki in data set [1] of 120 to 200 nM.
The same measure, in the same setting: in the case of `c1cc(CN2CCCCC2)cc(-c2cccc(-c3cn([C@H]4CN5CCC4CC5)nn3)c2)c1` it was 122 nM; in that of `CN1CCN(Cc2ccc(-c3cccc(-c4cn([C@H]5CN6CCC5CC6)nn4)c3)cc2)CC1`, 1.9 nM; in that of `c1ccc(-c2ccc(-c3cn([C@H]4CN5CCC4CC5)nn3)s2)cc1`, 43 nM.
On the same count and under the same terms, in the case of `OCc1ccc(-c2ccc(-c3cn([C@H]4CN5CCC4CC5)nn3)cc2)cc1` it was 100 to 175 nM.
On the same count and under the same terms, the value for `COC(=O)c1ccc(-c2ccc(-c3cn([C@H]4CN5CCC4CC5)nn3)s2)cc1F` was 80 to 90 nM.
`OCc1ccc(-c2cccc(-c3cn([C@H]4CN5CCC4CC5)nn3)c2)cc1`: the Ki in [1] came to 7 nM.
Same read-out and setting: in the case of `FC1CCN(Cc2ccc(-c3ccc(-c4cn([C@H]5CN6CCC5CC6)nn4)s3)cc2)CC1` it was 2.8 nM; in that of `OCc1ccc(-c2cccc(-c3cn([C@H]4CN5CCC4CC5)nn3)c2)s1`, 0.2 nM.
Same read-out and setting: the value for `c1cc(-c2ccc(CN3CCCCC3)cc2)cc(-c2cn([C@H]3CN4CCC3CC4)nn2)c1` was 3 nM.
The same measure, in the same setting: in the case of `OCc1ccc(-c2csc(-c3cn([C@H]4CN5CCC4CC5)nn3)c2)cc1` it was 1.5 nM.
For the compound `c1cc(-c2ccc(-c3cn([C@H]4CN5CCC4CC5)nn3)s2)ccc1CN1CCCCC1`, the outcome in [2] was inactive. In addition, the results for the Ki in data set [3] and in data set [4] were 1000 nM and 560 nM, respectively. Moreover, the Activity entry with SH-SY5Y [5] was “Non-Toxic”; in [6] it was 80%.
In data set [1], `c1cc2c(cc1-c1ccc(-c3cn([C@H]4CN5CCC4CC5)nn3)s1)OCCO2` had a Ki of 140 nM.
`OCCc1ccc(-c2ccc(-c3cn([C@H]4CN5CCC4CC5)nn3)s2)cc1`: the Ki in data set [1] stood at 1.5 nM.
Same read-out and setting: in the case of `FCCOc1ccc(-c2ccc(-c3cn([C@H]4CN5CCC4CC5)nn3)s2)cc1` it was 340 nM.
In data set [1], `COCOCCOc1ccc(-c2ccc(-c3cn([C@H]4CN5CCC4CC5)nn3)s2)cc1` registered a Ki of 140 nM.
Take `c1cc(-c2ccc(CN3CCOCC3)cc2)cc(-c2cn([C@H]3CN4CCC3CC4)nn2)c1`: the Ki in data set [1] was determined as 12.5 nM.
The same measure, in the same setting: in the case of `OC1CCN(Cc2ccc(-c3ccc(-c4cn([C@H]5CN6CCC5CC6)nn4)s3)cc2)CC1` it was 0.3 nM; in that of `OCc1ccc(-c2ccc(-c3cn([C@H]4CN5CCC4CC5)nn3)s2)s1`, 0.8 nM.
On the same count and under the same terms, the value for `CN1CCN(Cc2cccc(-c3ccc(-c4cn([C@H]5CN6CCC5CC6)nn4)s3)c2)CC1` was 16 nM; that for `CN1CCN(Cc2cccc(-c3cccc(-c4cn([C@H]5CN6CCC5CC6)nn4)c3)c2)CC1` was 39 nM.
In the case of `OCc1ccc(-c2ccc(-c3cn([C@H]4CN5CCC4CC5)nn3)s2)cc1F`, the affinity in data set [1] corresponds to a Ki of 12 nM.
On the same count and under the same terms, in the case of `c1cc(CN2CCOCC2)cc(-c2ccc(-c3cn([C@H]4CN5CCC4CC5)nn3)s2)c1` it was 16 nM; in that of `OCCOc1ccc(-c2ccc(-c3cn([C@H]4CN5CCC4CC5)nn3)s2)cc1`, 1.7 nM; in that of `c1cc(CN2CCCCC2)cc(-c2ccc(-c3cn([C@H]4CN5CCC4CC5)nn3)s2)c1`, 17 nM.
Same read-out and setting: the value for `NCc1ccc(-c2ccc(-c3cn([C@H]4CN5CCC4CC5)nn3)s2)cc1` was 0.3 nM; that for `FCc1cccc(-c2ccc(-c3cn([C@H]4CN5CCC4CC5)nn3)s2)c1` was 42 nM.
Consider `Fc1ccc(-c2ccc(-c3cn([C@H]4CN5CCC4CC5)nn3)s2)cn1`, for which the outcome in data set [7] was inactive. The Ki in data set [3] was > 1000 nM; in data set [4], 440 nM; in data set [1], 13 nM. For the same compound, the cytotoxicity at 48 h, 13 µM in data set [8] worked out at 15%. Moreover, the Activity entry in the data set on SH-SY5Y [9] is on record as “Non-Toxic”. Moreover, the outcome in data set [10] was Active.
Compound `c1csc(-c2ccc(-c3cn([C@H]4CN5CCC4CC5)nn3)cc2)c1` had a Ki in data set [1] of 110 to 160 nM.
On the same count and under the same terms, the value for `FCC1CCN(Cc2ccc(-c3ccc(-c4cn([C@H]5CN6CCC5CC6)nn4)s3)cc2)CC1` was 1.4 nM; that for `FCCc1ccc(-c2ccc(-c3cn([C@H]4CN5CCC4CC5)nn3)s2)cc1` was 157 nM; that for `OCc1ccc(-c2cccc(-c3cn([C@H]4CN5CCC4CC5)nn3)c2)cc1F` was 18 nM.
The same measure, in the same setting: in the case of `Fc1ccc(-c2csc(-c3cn([C@H]4CN5CCC4CC5)nn3)c2)cn1` it was 31 nM; in that of `c1cc2c(cc1-c1ccc(-c3cn([C@H]4CN5CCC4CC5)nn3)s1)CCO2`, 60 nM.
As for `FCc1ccc(-c2ccc(-c3cn([C@H]4CN5CCC4CC5)nn3)s2)cc1`, the Ki in data set [3] and in data set [4] was > 1000 nM each time. Further, in [11], the result was Active. Further, in the data set on SH-SY5Y [12], the Activity result is reported as “Non-Toxic”. In data set [13], the outcome was inactive.
With `Fc1ccc(-c2ccc(-c3cn([C@H]4CN5CCC4CC5)nn3)cc2)cn1`, in data set [1], the Ki was > 1000 nM.
The same measure, in the same setting: in the case of `c1cc(CN2CCOCC2)cc(-c2cccc(-c3cn([C@H]4CN5CCC4CC5)nn3)c2)c1` it was 49 nM.
As for `OCc1cccc(-c2ccc(-c3cn([C@H]4CN5CCC4CC5)nn3)s2)c1`, the result in data set [14] was inactive. The same compound gave a Ki in data set [1] of 0.7 nM.

For the origin of these results see ChEMBL document CHEMBL4351014, “Bis(het)aryl-1,2,3-triazole quinuclidines as α7 nicotinic acetylcholine receptor ligands: Synthesis, structure affinity relationships, agonism activity, [18F]-radiolabeling and PET study in rats” (Eur J Med Chem, 2019).
